The source made the active and inactive calls. No cut-off for these calls is given here.
What was measured:
[1] = target: Antithrombin-III (Bos taurus) (UniProt P41361); experiment: Inhibition of bovine antithrombin-3 at 1 x 10^-3 M
[2] = tested on: Plasma; experiment: Anticoagulant activity in human plasma assessed as concentration required to double thrombin time at 5 x 10^-3 M; format: functional, cell-free
Outline: (§1)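 Pooled citrated human plasma; compounds in water (10% DMSO for some), final 5 × 10⁻³ to 0.05 × 10⁻³ M; heparin 0.1–10 UI/mL as reference. APTT, PT and TT measured on a coagulometer with commercial kits, clotting time in s. Duplicates repeated on three days (n = 6). Concentration doubling clotting time obtained by linear regression of each concentration-response curve.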

[3] = tested on: Plasma; experiment: Anticoagulant activity in human plasma assessed as concentration required to double prothrombin time; format: functional; outline: as §1
[4] = tested on: Plasma; experiment: Anticoagulant activity in human plasma assessed as concentration required to double activated partial thromboplastin time; format: functional; outline: as §1
[5] = target: Coagulation factor X (Homo sapiens) (UniProt P00742); experiment: Inhibition of human factor 10a using CH3SO2-D-Leu-Gly-Arg-pNA, AcOH as substrate at 1 x 10^-3 M by chromogenic substrate hydrolysis assay
Chain of Coagulation factor X (Homo sapiens) (P00742 41-179 limits assumed): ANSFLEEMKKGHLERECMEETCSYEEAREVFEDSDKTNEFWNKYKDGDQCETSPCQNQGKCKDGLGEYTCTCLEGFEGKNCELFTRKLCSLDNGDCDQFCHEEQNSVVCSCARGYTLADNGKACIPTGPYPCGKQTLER
Chain of Coagulation factor X (Homo sapiens) (P00742 235-488 limits assumed): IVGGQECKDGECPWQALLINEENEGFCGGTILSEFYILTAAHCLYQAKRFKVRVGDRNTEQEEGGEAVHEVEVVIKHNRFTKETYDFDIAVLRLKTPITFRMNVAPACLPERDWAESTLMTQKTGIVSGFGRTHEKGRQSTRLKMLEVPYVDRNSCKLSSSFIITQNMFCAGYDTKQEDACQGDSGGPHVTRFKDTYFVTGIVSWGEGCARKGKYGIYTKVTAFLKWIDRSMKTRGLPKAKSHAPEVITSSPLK
Outline: (§2)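 Chromogenic hydrolysis in 50 mM Tris/HCl pH 8.3, 227 mM NaCl, 0.1% BSA, with and without bovine antithrombin III (1 U/mL final). Human factor Xa 0.5 U/mL with CBS 31.39 […], or human thrombin 0.06 U/mL with Chromozym TH […]. Absorbance at 405 nm, enzyme-free blank subtracted; initial slope vs water control gives % inhibition. Compounds at 1 × 10⁻³ M; n = 6.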

[6] = target: Prothrombin (Homo sapiens) (UniProt P00734); experiment: Inhibition of human thrombin using Tosyl-Gly-Pro-Arg-p-nitroaniline as substrate at 1 x 10^-3 M by chromogenic substrate hydrolysis assay; outline: as §2
[7] = tested on: Plasma; experiment: Anticoagulant activity in human plasma assessed as effect on APC level using CBS 42.46 as synthetic substrate at 1 x 10^-3 M; format: functional
Outline: (§3)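 Compound in saline added to citrated human plasma. Protein C activated by a snake venom-derived activator; enzyme formed quantified by amidolytic activity on chromogenic substrate CBS 42.46. Calibration curve linear 3–150%; normal and pathological control plasmas verify accuracy. Compounds at 1 × 10⁻³ M.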

[8] = tested on: MCF7; experiment: Cytotoxicity against human ER-positive MCF7 cells at 1.5 x 10^-4 after 48 hrs; format: cell-based; settings: mcf7, 48 h
[9] = tested on: NCI-H460; experiment: Cytotoxicity against human NCI-H460 cells at 1.5 x 10^-4 after 48 hrs; format: cell-based; settings: nci-h460, 48 h
[10] = Cytotoxicity against human A375-C5 cells at 1.5 x 10^-4 after 48 hrs; format: cell-based; settings: a375-c5, 48 h
[11] = tested on: Plasma; experiment: Anticoagulant activity in human plasma assessed as effect on prothrombin level by PT clotting time with factor II deficient plasma at 1 x 10^-3 M
[12] = tested on: Platelet; experiment: Antiplatelet activity against thrombin receptor-activating peptide-6-induced platelet aggregation in human blood at 6.25 x 10^-4 M measured for 6 mins by multiplate electrical impedance aggregometry; format: functional, cell-based
Outline: (§4)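 Hirudin-anticoagulated (final […]) healthy-donor whole blood, used within 0.5–1 h. Compound in saline to final 6.25 × 10⁻⁴ M; saline control, acetylsalicylic acid 6.25 × 10⁻⁴ M reference. Blood mixed with saline at 37 °C for 180 s, then agonist at final TRAP-6 […], arachidonic acid 0.5 mM or ADP […]. Impedance recorded 6 min; AUC from mean of two curves, accepted if within 20%.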

[13] = tested on: Platelet; experiment: Antiplatelet activity against arachidonic acid-induced platelet aggregation in human blood at 6.25 x 10^-4 M measured for 6 mins by multiplate electrical impedance aggregometry; format: functional, cell-based; outline: as §4
[14] = tested on: Platelet; experiment: Antiplatelet activity against adenosine diphosphate-induced platelet aggregation in human blood at 6.25 x 10^-4 M measured for 6 mins by multiplate electrical impedance aggregometry; format: functional, cell-based; outline: as §4
[15] = tested on: Plasma; experiment: Anticoagulant activity in human plasma assessed as effect on APC level using CBS 42.46 as synthetic substrate; format: functional, cell-free; outline: as §3
[16] = tested on: Plasma; experiment: Anticoagulant activity in human plasma assessed as effect on prothrombin level by PT clotting time with factor II deficient plasma
[17] = tested on: Blood; experiment: Anticoagulant activity in human whole blood assessed as clotting time at 6.25 x 10'4 M by thromboelastography assay; format: functional
Outline: (§5)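 Citrated whole blood (citrate:blood 1:9) from healthy donors. Compound in saline diluted 1:16 into blood to final 3.12 × 10⁻⁴ or 6.25 × 10⁻⁴ M; saline control. Thromboelastography with intrinsic activator (InTEM); R clotting time and K clot formation time in s. Mean of three independent experiments in duplicate.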

[18] = tested on: Blood; experiment: Anticoagulant activity in human whole blood assessed as clotting formation time at 6.25 x 10'4 M by InTEM-TEG assay; format: functional; outline: as §5
[19] = Antiplatelet activity against collagen-ADP-activated platelet in human blood assessed as closure time at 6.25 x 10^-4 M; format: functional
Outline: (§6)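 Healthy-donor whole blood collected into hirudin (final […]), analysed within 0.5–1 h. Closure time measured in a PFA-100 under high shear through an aperture, platelets activated by a collagen-coated membrane with ADP or epinephrine.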

[20] = Antiplatelet activity against collagen-epinephrine-activated platelet in human blood assessed as closure time at 6.25 x 10^-4 M; format: functional; outline: as §6
[21] = tested on: Plasma; experiment: Anticoagulant activity in human plasma assessed as concentration required to double prothrombin time at 5 x 10^-3 M; format: functional, cell-free; outline: as §1
[22] = species on record: Mus musculus; experiment: Acute hepatic toxicity in CD1 mouse; format: organism-based; settings: in vivo

Chain of Antithrombin-III (Bos taurus) (P41361 whole entry): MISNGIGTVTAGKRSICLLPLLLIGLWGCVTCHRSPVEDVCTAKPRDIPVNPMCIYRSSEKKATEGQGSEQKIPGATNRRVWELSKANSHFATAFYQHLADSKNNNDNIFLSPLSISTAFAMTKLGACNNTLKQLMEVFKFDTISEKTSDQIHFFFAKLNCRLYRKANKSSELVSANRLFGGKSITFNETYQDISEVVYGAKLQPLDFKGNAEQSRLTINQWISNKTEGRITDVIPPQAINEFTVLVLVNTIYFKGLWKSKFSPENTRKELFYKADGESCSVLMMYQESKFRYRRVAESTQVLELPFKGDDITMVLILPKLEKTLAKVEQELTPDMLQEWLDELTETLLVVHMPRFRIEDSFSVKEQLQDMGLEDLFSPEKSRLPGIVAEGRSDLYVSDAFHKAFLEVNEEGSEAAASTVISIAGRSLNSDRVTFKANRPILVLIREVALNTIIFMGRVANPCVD

| SMILES | inhibition [1] | Activity [2] | 2PT [3] | Activity [3] | 2aPTT [4] | Activity [4] | inhibition [5] | inhibition [6] | Activity [7] | Activity [8] | Activity [9] | Activity [10] | Activity [11] | AUC [12] | AUC [13] | AUC [14] | other results |
| --- | --- | --- | --- | --- | --- | --- | --- | --- | --- | --- | --- | --- | --- | --- | --- | --- | --- |
| Cc1cc(=O)oc2cc(O[C@@H]3O[C@H](COS(=O)(=O)[O-])[C@@H](OS(=O)(=O)[O-])[C@H](OS(=O)(=O)[O-])[C@H]3OS(=O)(=O)[O-])ccc12.[Na+].[Na+].[Na+].[Na+] | inactive | inactive | > 5 mM | Dose-dependent effect | 1.18 mM | Dose-dependent effect | inactive | inactive | 97% | Non-toxic | Non-toxic | Non-toxic | 64.5% |  |  |  |  |
| C[C@@H]1O[C@@H](OC[C@H]2O[C@@H](Oc3c(-c4ccc(OCCOS(=O)(=O)[O-])c(OCCOS(=O)(=O)[O-])c4)oc4cc(OCCOS(=O)(=O)[O-])cc(O)c4c3=O)[C@H](OS(=O)(=O)[O-])[C@@H](OS(=O)(=O)[O-])[C@@H]2OS(=O)(=O)[O-])[C@H](OS(=O)(=O)[O-])[C@H](OS(=O)(=O)[O-])[C@H]1OS(=O)(=O)[O-].[Na+].[Na+].[Na+].[Na+].[Na+].[Na+].[Na+].[Na+].[Na+] |  |  |  |  |  |  |  |  | 38.5% | Non-toxic | Non-toxic | Non-toxic | 10.9% | 840 AU.min | 330 AU.min | 330 AU.min | Activity [15]: Dose-dependent effect; Activity [16]: Dose-dependent effect |
| O=C1O[C@H]([C@H](COS(=O)(=O)[O-])OS(=O)(=O)[O-])C(OS(=O)(=O)[O-])=C1OS(=O)(=O)[O-].[Na+].[Na+].[Na+].[Na+] [ASCORBIC ACID PERSULFATE] | inactive | inactive | > 5 mM | Dose-dependent effect | 0.315 mM | Dose-dependent effect | inactive | inactive | 94% |  |  |  | 91.5% | 1100 AU.min | 905 AU.min | 680 AU.min | Time [17]: 205 s; Time [18]: 84 s; Time [19]: 106 s; Time [20]: 121 s |
| O=C(O)c1cc(OS(=O)(=O)[O-])c(OS(=O)(=O)[O-])c(OS(=O)(=O)[O-])c1.[Na+].[Na+].[Na+] | inactive | inactive |  |  | 1.96 mM | Dose-dependent effect | inactive | inactive | 101% | Non-toxic | Non-toxic | Non-toxic | 61.5% |  |  |  | Activity [21]: inactive |
| CC(=O)Oc1ccccc1C(=O)O |  |  |  |  |  |  |  |  |  |  |  |  |  |  | 230 AU.min |  |  |
| COc1ccc([C@@H]2CC(=O)c3c(O)cc(O[C@@H]4O[C@H](CO[C@@H]5O[C@@H](C)[C@H](OS(=O)(=O)[O-])[C@@H](OS(=O)(=O)[O-])[C@H]5OS(=O)(=O)[O-])[C@@H](OS(=O)(=O)[O-])[C@H](OS(=O)(=O)[O-])[C@H]4OS(=O)(=O)[O-])cc3O2)cc1O.[Na+].[Na+].[Na+].[Na+].[Na+].[Na+] [HEXASULFATED HESPERIDIN] |  |  |  |  | 4.13 ×10⁻⁴ M |  |  |  | 85% | Non-toxic | Non-toxic | Non-toxic | 47.5% | 1200 AU.min | 150 AU.min | 150 AU.min |  |
| O=c1oc2c(OS(=O)(=O)O)c(OS(=O)(=O)O)cc3c(=O)oc4c(OS(=O)(=O)O)c(OS(=O)(=O)O)cc1c4c23 |  | inactive |  |  |  |  |  |  |  |  |  |  |  |  |  |  | Activity [21]: inactive |
| O=S(=O)([O-])OCc1ccccc1O[C@@H]1O[C@H](COS(=O)(=O)[O-])[C@@H](OS(=O)(=O)[O-])[C@H](OS(=O)(=O)[O-])[C@H]1OS(=O)(=O)[O-].[Na+].[Na+].[Na+].[Na+].[Na+] [SALICIN PERSULFATE] | inactive | inactive | > 5 mM | Dose-dependent effect | 0.899 mM | Dose-dependent effect | inactive | inactive | 93% | Non-toxic | Non-toxic | Non-toxic | 66% |  |  |  |  |
| COc1ccc(-c2cc(=O)c3c(O)cc(O[C@@H]4O[C@H](CO[C@@H]5O[C@@H](C)[C@H](OS(=O)(=O)[O-])[C@@H](OS(=O)(=O)[O-])[C@H]5OS(=O)(=O)[O-])[C@@H](OS(=O)(=O)[O-])[C@H](OS(=O)(=O)[O-])[C@H]4OS(=O)(=O)[O-])cc3o2)cc1O.[Na+].[Na+].[Na+].[Na+].[Na+].[Na+] [HEXASULFATED DIOSMIN] |  |  |  |  | 4.35 ×10⁻⁴ M |  |  |  | 87% | Non-toxic | Non-toxic | Non-toxic | 54% | 1090 AU.min | 340 AU.min | 200 AU.min | Activity [22]: Non-toxic |
| O=C(/C=C/c1ccc(OS(=O)(=O)[O-])c(OS(=O)(=O)[O-])c1)O[C@@H]1C[C@](OS(=O)(=O)[O-])(C(=O)O)C[C@@H](OS(=O)(=O)[O-])[C@H]1OS(=O)(=O)[O-].[Na+].[Na+].[Na+].[Na+].[Na+] [CHLOROGENIC ACID PERSULFATE] | inactive | inactive |  |  | 3.66 mM | Dose-dependent effect | inactive | inactive | 95% |  |  |  | 82% |  |  |  | Activity [21]: inactive |
| O=c1ccc2cc(O[C@@H]3O[C@H](COS(=O)(=O)[O-])[C@@H](OS(=O)(=O)[O-])[C@H](OS(=O)(=O)[O-])[C@H]3OS(=O)(=O)[O-])c(OS(=O)(=O)[O-])cc2o1.[Na+].[Na+].[Na+].[Na+].[Na+] [ESCULIN PERSULFATE] | inactive | inactive | > 5 mM | Dose-dependent effect | 0.309 mM | Dose-dependent effect | inactive | inactive | 87% | Non-toxic | Non-toxic | Non-toxic | 64.5% | 890 AU.min | 980 AU.min | 980 AU.min | Time [17]: 340 s; Time [18]: 95 s |

From ChEMBL document CHEMBL2150885, “Dual anticoagulant/antiplatelet persulfated small molecules” (Eur J Med Chem, 2011)
